Columns and labels:
[1] = target: Bcr/Abl fusion protein (Homo sapiens, UniProt P00519); assay: Inhibition of Bcr-Abl kinase (unknown origin) after 30 mins by HTRF assay; type: protein assay
[2] = tested on: K562; assay: Antiproliferative activity against human K562 cells after 48 hrs by MTT assay; type: functional, cell-based; details: K562, 48 h
Method in brief: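 Exponentially growing K562 cells were seeded at 1 × 10⁴ cells/well and preincubated 24 h at 37 °C. They were then exposed to the compounds at various concentrations for 48 h. MTT (5 mg/mL solution) was added for 4 h at 37 °C, the supernatant was removed, and formazan was dissolved in DMSO. Absorbance was read at 490 nm, and IC₅₀ is reported in µM.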

Sequence of Bcr/Abl fusion protein (P00519 whole entry, the tested form may be a part): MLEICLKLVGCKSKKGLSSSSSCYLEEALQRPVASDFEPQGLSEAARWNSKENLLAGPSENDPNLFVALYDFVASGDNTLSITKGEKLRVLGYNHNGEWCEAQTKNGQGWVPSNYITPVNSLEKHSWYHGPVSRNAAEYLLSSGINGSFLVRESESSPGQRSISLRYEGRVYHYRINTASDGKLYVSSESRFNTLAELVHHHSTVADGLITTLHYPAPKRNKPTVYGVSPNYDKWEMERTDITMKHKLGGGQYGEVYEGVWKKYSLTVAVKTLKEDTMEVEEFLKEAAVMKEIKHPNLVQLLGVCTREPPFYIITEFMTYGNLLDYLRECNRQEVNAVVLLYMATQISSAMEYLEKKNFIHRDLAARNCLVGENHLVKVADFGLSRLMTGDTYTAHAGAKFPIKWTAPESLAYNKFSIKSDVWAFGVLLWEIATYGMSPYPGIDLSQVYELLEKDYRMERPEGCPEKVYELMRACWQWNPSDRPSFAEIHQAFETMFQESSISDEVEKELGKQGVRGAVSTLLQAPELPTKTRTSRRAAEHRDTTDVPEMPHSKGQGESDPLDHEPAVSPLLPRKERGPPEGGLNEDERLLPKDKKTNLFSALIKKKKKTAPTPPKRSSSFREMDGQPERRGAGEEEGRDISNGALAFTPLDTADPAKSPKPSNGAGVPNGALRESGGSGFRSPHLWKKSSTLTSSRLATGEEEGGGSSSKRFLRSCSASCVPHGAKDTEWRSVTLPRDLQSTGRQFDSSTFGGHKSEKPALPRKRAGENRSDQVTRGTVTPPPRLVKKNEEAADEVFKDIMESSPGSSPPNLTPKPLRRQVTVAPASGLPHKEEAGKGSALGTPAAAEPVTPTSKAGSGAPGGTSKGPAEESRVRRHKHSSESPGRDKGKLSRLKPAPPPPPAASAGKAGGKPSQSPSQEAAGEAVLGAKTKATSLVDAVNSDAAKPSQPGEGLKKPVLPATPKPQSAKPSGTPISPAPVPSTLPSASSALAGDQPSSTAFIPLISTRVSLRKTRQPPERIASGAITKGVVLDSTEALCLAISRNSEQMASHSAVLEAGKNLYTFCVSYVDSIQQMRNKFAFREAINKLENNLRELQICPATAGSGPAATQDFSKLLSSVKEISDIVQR
Sequence of Bcr/Abl fusion protein (P11274 whole entry, further chain, the tested form may be a part): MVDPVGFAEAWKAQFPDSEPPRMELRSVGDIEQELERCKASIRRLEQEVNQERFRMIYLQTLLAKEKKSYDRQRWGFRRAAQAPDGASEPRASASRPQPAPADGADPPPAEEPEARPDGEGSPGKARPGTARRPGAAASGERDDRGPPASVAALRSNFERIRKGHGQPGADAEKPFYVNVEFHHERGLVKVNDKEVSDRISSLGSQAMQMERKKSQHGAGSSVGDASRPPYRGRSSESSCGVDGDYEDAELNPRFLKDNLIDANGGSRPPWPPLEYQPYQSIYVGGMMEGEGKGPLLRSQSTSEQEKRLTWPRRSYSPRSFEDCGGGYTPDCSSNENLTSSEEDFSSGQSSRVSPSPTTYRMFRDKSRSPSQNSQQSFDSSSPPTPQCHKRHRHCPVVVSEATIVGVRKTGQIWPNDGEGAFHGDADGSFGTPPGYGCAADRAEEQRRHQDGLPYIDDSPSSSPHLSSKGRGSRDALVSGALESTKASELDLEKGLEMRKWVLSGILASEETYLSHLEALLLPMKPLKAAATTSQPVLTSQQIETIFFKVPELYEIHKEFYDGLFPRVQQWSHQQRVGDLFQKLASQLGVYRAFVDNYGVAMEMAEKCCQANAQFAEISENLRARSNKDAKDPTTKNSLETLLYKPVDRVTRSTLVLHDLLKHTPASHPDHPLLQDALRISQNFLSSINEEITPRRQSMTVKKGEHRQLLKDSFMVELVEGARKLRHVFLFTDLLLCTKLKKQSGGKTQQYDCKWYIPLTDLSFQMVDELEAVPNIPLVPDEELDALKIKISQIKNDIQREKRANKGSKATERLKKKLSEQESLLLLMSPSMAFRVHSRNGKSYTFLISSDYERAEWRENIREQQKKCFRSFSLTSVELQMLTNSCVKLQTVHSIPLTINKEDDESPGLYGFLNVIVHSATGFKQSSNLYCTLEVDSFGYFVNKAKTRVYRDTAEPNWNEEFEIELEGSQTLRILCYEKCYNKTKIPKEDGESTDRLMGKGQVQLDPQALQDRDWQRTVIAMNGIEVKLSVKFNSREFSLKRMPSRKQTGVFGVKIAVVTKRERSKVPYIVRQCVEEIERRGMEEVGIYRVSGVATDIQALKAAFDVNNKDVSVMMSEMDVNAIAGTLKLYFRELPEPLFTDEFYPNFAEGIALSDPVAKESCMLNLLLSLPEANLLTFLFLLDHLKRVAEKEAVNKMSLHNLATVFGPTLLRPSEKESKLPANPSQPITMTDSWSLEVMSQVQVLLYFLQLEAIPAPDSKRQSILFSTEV

Row | SMILES | IC50 [1] | IC50 [2]
1 | COc1ccc(C(=O)Nc2ccc(F)c(Cl)c2)cc1Nc1nccc(-c2cccnc2)n1 | 4.73 nM | 
2 | COc1ccc(C(=O)Nc2cccc(C(F)(F)F)c2)cc1Nc1nccc(-c2cccnc2)n1 | 4130 nM | 
3 | COc1ccc(C(=O)Nc2ccc(Br)cc2)cc1Nc1nccc(-c2cccnc2)n1 | 4.79 nM | 
4 | COc1ccc(C(=O)Nc2cccc(F)c2)cc1Nc1nccc(-c2cccnc2)n1 | 3.21 nM | 
5 | COc1ccc(C(=O)Nc2cc(C(F)(F)F)cc(C(F)(F)F)c2)cc1Nc1nccc(-c2cccnc2)n1 |  | 4840 nM
6 | COc1ccc(C(=O)Nc2cc(Br)cc(C(F)(F)F)c2)cc1Nc1nccc(-c2cccnc2)n1 |  | 215000 nM
7 | COc1ccc(C(=O)Nc2cccc(Cl)c2)cc1Nc1nccc(-c2cccnc2)n1 | 34.8 nM | 237000 nM
8 | COc1ccc(C(=O)Nc2cccc(C(C)=O)c2)cc1Nc1nccc(-c2cccnc2)n1 |  | 237000 nM
9 | COc1cccc(NC(=O)c2ccc(OC)c(Nc3nccc(-c4cccnc4)n3)c2)c1 |  | 93100 nM
10 | COc1ccc(C(=O)Nc2ccncc2)cc1Nc1nccc(-c2cccnc2)n1 | 2750 nM | 94500 nM
11 | COc1ccc(C(=O)Nc2ncccn2)cc1Nc1nccc(-c2cccnc2)n1 | 3.78 nM | 
12 | COc1ccc(C(=O)Nc2nccs2)cc1Nc1nccc(-c2cccnc2)n1 | 294 nM | 
13 | COc1ccc(C(=O)Nc2ccc(OCCCN(C)C)cc2)cc1Nc1nccc(-c2cccnc2)n1 | 0.52 nM | 38500 nM
14 | COc1ccc(C(=O)Nc2ccc(OCCN(C)C)cc2)cc1Nc1nccc(-c2cccnc2)n1 | 2.34 nM | 
15 | CCN(CC)CCOc1ccc(NC(=O)c2ccc(OC)c(Nc3nccc(-c4cccnc4)n3)c2)cc1 | 1.48 nM | 
16 | COc1ccc(C(=O)Nc2ccc(OCCN3CCCC3)cc2)cc1Nc1nccc(-c2cccnc2)n1 | 350 nM | 38600 nM
17 | COc1ccc(C(=O)Nc2ccc(OCCN3CCCCC3)cc2)cc1Nc1nccc(-c2cccnc2)n1 | 1110 nM | 5150 nM
18 | COc1ccc(C(=O)Nc2ccc(OCCN3CCOCC3)cc2)cc1Nc1nccc(-c2cccnc2)n1 | 63.3 nM | 
19 | COc1ccc(C(=O)Nc2ccc(OCCCN3CCOCC3)cc2)cc1Nc1nccc(-c2cccnc2)n1 | 6.34 nM | 
20 | Cc1cn(-c2cc(NC(=O)c3ccc(C)c(Nc4nccc(-c5cccnc5)n4)c3)cc(C(F)(F)F)c2)cn1 [NILOTINIB] |  | 89100 nM

From ChEMBL document CHEMBL2375324 (Bioorg Med Chem, 2013)
